Laboratory results reported in ChEMBL document CHEMBL3351385, “Synthesis and preliminary mechanistic evaluation of 5-(p-tolyl)-1-(quinolin-2-yl)pyrazole-3-carboxylic acid amides with potent antiproliferative activity on human cancer cell lines” (Eur J Med Chem, 2014).

How the values were obtained:
[1] = target: Tyrosine-protein kinase ZAP-70 (Homo sapiens) (UniProt P43403); assay: Inhibition of ZAP70 (unknown origin) assessed as remaining enzyme activity at 10 uM by radioactive [33P]-ATP filter binding assay
[2] = target: Homeodomain-interacting protein kinase 3 (Homo sapiens) (UniProt Q9H422); assay: Inhibition of HIPK3 (unknown origin) assessed as remaining enzyme activity at 10 uM by radioactive [33P]-ATP filter binding assay
[3] = target: Serine/threonine-protein kinase 3 (Homo sapiens) (UniProt Q13188); assay: Inhibition of MST2 (unknown origin) assessed as remaining enzyme activity at 10 uM by radioactive [33P]-ATP filter binding assay
[4] = target: Serine/threonine-protein kinase 24 (Homo sapiens) (UniProt Q9Y6E0); assay: Inhibition of MST3 (unknown origin) assessed as remaining enzyme activity at 10 uM by radioactive [33P]-ATP filter binding assay
[5] = target: Insulin receptor-related protein (Homo sapiens) (UniProt P14616); assay: Inhibition of IRR (unknown origin) assessed as remaining enzyme activity at 10 uM by radioactive [33P]-ATP filter binding assay
[6] = target: Receptor tyrosine-protein kinase erbB-4 (Homo sapiens) (UniProt Q15303); assay: Inhibition of HER4 (unknown origin) assessed as remaining enzyme activity at 10 uM by radioactive [33P]-ATP filter binding assay
[7] = target: Tyrosine-protein kinase Yes (Homo sapiens) (UniProt P07947); assay: Inhibition of YES1 (unknown origin) assessed as remaining enzyme activity at 10 uM by radioactive [33P]-ATP filter binding assay
[8] = target: Serine/threonine-protein kinase pim-3 (Homo sapiens) (UniProt Q86V86); assay: Inhibition of PIM3 (unknown origin) assessed as remaining enzyme activity at 10 uM by radioactive [33P]-ATP filter binding assay
[9] = target: Serine/threonine-protein kinase WNK1 (Homo sapiens) (UniProt Q9H4A3); assay: Inhibition of WNK1 (unknown origin) assessed as remaining enzyme activity at 10 uM by radioactive [33P]-ATP filter binding assay
[10] = target: Mitogen-activated protein kinase 8 (Homo sapiens) (UniProt P45983); assay: Inhibition of JNK1 (unknown origin) assessed as remaining enzyme activity at 10 uM by radioactive [33P]-ATP filter binding assay
[11] = target: Serine/threonine-protein kinase PAK 6 (Homo sapiens) (UniProt Q9NQU5); assay: Inhibition of PAK6 (unknown origin) assessed as remaining enzyme activity at 10 uM by radioactive [33P]-ATP filter binding assay
[12] = target: Serine/threonine-protein kinase PINK1, mitochondrial (Homo sapiens) (UniProt Q9BXM7); assay: Inhibition of PINK (unknown origin) assessed as remaining enzyme activity at 10 uM by radioactive [33P]-ATP filter binding assay
[13] = target: Aurora kinase A (Homo sapiens) (UniProt O14965); assay: Inhibition of Aurora A (unknown origin) assessed as remaining enzyme activity at 10 uM by radioactive [33P]-ATP filter binding assay
Method in brief: (§1)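 A single 10 µM concentration was tested across a 140-kinase panel. Activity was measured by a radioactive 33P-ATP filter-binding assay run at the International Center for Kinase Profiling, University of Dundee.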

[14] = target: Myosin light chain kinase, smooth muscle (Homo sapiens) (UniProt Q15746); assay: Inhibition of smMLCK (unknown origin) assessed as remaining enzyme activity at 10 uM by radioactive [33P]-ATP filter binding assay
[15] = target: Serine/threonine-protein kinase OSR1 (Homo sapiens) (UniProt O95747); assay: Inhibition of OSR1 (unknown origin) assessed as remaining enzyme activity at 10 uM by radioactive [33P]-ATP filter binding assay
[16] = target: Serine/threonine-protein kinase Nek2 (Homo sapiens) (UniProt P51955); assay: Inhibition of NEK2A (unknown origin) assessed as remaining enzyme activity at 10 uM by radioactive [33P]-ATP filter binding assay
[17] = target: Death-associated protein kinase 1 (Homo sapiens) (UniProt P53355); assay: Inhibition of DAPK1 (unknown origin) assessed as remaining enzyme activity at 10 uM by radioactive [33P]-ATP filter binding assay; method in brief: as §1
[18] = target: Ribosomal protein S6 kinase alpha-5 (Homo sapiens) (UniProt O75582); assay: Inhibition of MSK1 (unknown origin) assessed as remaining enzyme activity at 10 uM by radioactive [33P]-ATP filter binding assay
[19] = Induction of cell cycle arrest in human HuH7 cells assessed as accumulation at S phase at cytotoxic IC50 level after 48 hrs by propidium iodide staining based FACS method; format: functional, Huh-7
Method in brief: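 Huh7 cells were seeded at 150,000–300,000 per 100-mm dish and left 24 h. […] Cells were stained with a propidium iodide-containing cell cycle reagent, and subG1, G0/G1, S and G2/M fractions were scored by flow cytometry.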

[20] = target: Serine/threonine-protein kinase MARK2 (Homo sapiens) (UniProt Q7KZI7); assay: Inhibition of MARK2 (unknown origin) assessed as remaining enzyme activity at 10 uM by radioactive [33P]-ATP filter binding assay
[21] = target: Eukaryotic translation initiation factor 2-alpha kinase 3 (Homo sapiens) (UniProt Q9NZJ5); assay: Inhibition of EIF2AK3 (unknown origin) assessed as remaining enzyme activity at 10 uM by radioactive [33P]-ATP filter binding assay; method in brief: as §1
[22] = target: TGF-beta receptor type-1 (Homo sapiens) (UniProt P36897); assay: Inhibition of TGFBR1 (unknown origin) assessed as remaining enzyme activity at 10 uM by radioactive [33P]-ATP filter binding assay
[23] = target: Casein kinase II (Homo sapiens) (UniProt P67870+P68400+P19784); assay: Inhibition of CK2 (unknown origin) assessed as remaining enzyme activity at 10 uM by radioactive [33P]-ATP filter binding assay; format: protein-complex assay; method in brief: as §1
[24] = target: Fibroblast growth factor receptor 1 (Homo sapiens) (UniProt P11362); assay: Inhibition of FGFR1 (unknown origin) assessed as remaining enzyme activity at 10 uM by radioactive [33P]-ATP filter binding assay; method in brief: as §1
[25] = target: Serine/threonine-protein kinase Nek6 (Homo sapiens) (UniProt Q9HC98); assay: Inhibition of NEK6 (unknown origin) assessed as remaining enzyme activity at 10 uM by radioactive [33P]-ATP filter binding assay
[26] = target: Serine/threonine-protein kinase PAK 2 (Homo sapiens) (UniProt Q13177); assay: Inhibition of PAK2 (unknown origin) assessed as remaining enzyme activity at 10 uM by radioactive [33P]-ATP filter binding assay
[27] = target: Ribosomal protein S6 kinase beta-1 (Homo sapiens) (UniProt P23443); assay: Inhibition of S6K1 (unknown origin) assessed as remaining enzyme activity at 10 uM by radioactive [33P]-ATP filter binding assay
[28] = target: Casein kinase I isoform gamma-2 (Homo sapiens) (UniProt P78368); assay: Inhibition of CK1gamma2 (unknown origin) assessed as remaining enzyme activity at 10 uM by radioactive [33P]-ATP filter binding assay; method in brief: as §1
[29] = target: Interleukin-1 receptor-associated kinase 1 (Homo sapiens) (UniProt P51617); assay: Inhibition of IRAK1 (unknown origin) assessed as remaining enzyme activity at 10 uM by radioactive [33P]-ATP filter binding assay

Sequence of Receptor tyrosine-protein kinase erbB-4 (Homo sapiens) (Q15303 whole entry): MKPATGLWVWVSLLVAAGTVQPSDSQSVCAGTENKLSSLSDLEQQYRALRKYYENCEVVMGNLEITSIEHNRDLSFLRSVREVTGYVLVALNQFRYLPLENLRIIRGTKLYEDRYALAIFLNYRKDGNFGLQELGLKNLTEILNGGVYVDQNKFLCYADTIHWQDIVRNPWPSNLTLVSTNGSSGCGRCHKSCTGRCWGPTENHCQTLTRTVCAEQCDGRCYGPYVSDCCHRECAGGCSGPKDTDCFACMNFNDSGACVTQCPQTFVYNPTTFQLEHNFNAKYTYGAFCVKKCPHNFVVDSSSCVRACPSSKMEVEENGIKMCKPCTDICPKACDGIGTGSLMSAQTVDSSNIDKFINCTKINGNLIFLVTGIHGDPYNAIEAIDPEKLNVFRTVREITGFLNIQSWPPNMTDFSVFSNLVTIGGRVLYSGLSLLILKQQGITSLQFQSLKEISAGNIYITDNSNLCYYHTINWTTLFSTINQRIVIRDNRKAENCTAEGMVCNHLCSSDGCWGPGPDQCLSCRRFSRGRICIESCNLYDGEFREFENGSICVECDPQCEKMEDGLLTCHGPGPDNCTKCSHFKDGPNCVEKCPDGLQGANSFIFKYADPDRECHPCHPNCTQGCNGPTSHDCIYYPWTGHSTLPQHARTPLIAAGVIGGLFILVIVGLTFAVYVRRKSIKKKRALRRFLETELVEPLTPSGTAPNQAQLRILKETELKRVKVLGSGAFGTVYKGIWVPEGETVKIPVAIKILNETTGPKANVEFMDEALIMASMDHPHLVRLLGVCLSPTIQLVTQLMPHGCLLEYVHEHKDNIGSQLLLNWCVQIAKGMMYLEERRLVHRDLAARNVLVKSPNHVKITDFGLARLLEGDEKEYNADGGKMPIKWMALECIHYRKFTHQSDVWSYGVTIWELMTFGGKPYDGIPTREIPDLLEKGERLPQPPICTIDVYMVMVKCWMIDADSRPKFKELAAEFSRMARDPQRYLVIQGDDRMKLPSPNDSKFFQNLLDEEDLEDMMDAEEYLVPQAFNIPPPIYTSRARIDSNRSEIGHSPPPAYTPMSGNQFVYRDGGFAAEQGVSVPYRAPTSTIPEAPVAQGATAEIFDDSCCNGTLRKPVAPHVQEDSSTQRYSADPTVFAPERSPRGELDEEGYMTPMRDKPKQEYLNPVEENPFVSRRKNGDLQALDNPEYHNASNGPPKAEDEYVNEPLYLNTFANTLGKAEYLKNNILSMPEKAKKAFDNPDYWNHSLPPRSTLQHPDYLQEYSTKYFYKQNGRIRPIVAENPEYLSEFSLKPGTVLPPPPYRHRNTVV
Sequence of Tyrosine-protein kinase ZAP-70 (Homo sapiens) (P43403 whole entry): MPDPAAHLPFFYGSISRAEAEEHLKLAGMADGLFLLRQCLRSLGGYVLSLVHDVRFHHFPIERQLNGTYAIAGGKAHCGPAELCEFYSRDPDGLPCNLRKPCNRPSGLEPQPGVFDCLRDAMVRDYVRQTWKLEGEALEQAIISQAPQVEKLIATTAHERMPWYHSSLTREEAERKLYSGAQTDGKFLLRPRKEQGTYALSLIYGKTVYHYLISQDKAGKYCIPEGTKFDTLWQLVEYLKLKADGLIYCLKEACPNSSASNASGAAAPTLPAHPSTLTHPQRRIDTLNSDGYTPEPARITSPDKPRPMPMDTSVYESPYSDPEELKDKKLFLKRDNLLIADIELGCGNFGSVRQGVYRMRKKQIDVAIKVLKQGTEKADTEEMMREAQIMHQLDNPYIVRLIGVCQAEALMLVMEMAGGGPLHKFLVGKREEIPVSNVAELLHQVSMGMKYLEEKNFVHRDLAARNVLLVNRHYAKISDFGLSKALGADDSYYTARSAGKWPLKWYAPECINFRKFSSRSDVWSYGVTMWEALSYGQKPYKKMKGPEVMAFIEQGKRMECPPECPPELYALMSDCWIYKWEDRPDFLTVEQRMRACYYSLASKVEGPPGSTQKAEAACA
Sequence of Aurora kinase A (Homo sapiens) (O14965 whole entry): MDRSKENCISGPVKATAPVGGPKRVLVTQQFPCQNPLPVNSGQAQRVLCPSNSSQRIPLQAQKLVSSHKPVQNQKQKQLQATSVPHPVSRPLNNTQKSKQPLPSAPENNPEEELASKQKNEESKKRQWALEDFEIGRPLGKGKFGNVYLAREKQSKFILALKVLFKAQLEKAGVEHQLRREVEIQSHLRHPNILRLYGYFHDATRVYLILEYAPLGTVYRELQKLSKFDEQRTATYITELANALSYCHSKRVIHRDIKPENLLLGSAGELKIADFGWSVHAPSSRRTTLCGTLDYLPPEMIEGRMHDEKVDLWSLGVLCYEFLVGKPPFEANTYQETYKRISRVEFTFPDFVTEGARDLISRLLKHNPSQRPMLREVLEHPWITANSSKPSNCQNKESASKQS
Sequence of Casein kinase I isoform gamma-2 (Homo sapiens) (P78368 whole entry, looked up, canonical isoform): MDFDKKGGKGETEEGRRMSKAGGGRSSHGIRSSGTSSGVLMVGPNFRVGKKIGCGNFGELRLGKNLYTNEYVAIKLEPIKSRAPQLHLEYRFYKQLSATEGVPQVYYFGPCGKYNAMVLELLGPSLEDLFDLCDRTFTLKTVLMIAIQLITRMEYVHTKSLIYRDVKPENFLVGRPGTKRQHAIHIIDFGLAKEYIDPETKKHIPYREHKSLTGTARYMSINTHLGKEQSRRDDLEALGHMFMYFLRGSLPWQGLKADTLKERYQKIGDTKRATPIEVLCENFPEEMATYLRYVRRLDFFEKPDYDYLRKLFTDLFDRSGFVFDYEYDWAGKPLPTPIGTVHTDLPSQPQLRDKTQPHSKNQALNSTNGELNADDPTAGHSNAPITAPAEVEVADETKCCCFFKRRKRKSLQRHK
Sequence of Serine/threonine-protein kinase 3 (Homo sapiens) (Q13188 whole entry): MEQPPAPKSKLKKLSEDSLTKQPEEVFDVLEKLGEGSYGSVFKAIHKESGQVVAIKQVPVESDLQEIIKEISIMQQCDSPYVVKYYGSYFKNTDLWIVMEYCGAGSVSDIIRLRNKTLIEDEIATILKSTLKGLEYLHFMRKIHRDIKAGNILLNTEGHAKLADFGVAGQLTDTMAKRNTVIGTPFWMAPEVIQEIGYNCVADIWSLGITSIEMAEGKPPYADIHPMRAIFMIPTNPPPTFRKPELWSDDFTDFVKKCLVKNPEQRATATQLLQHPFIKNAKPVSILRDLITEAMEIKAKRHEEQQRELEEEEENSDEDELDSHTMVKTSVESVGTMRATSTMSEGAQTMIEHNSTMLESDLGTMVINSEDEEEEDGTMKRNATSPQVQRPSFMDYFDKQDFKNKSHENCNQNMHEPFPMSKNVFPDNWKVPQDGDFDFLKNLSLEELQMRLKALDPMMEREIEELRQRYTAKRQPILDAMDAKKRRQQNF
Sequence of Mitogen-activated protein kinase 8 (Homo sapiens) (P45983 whole entry): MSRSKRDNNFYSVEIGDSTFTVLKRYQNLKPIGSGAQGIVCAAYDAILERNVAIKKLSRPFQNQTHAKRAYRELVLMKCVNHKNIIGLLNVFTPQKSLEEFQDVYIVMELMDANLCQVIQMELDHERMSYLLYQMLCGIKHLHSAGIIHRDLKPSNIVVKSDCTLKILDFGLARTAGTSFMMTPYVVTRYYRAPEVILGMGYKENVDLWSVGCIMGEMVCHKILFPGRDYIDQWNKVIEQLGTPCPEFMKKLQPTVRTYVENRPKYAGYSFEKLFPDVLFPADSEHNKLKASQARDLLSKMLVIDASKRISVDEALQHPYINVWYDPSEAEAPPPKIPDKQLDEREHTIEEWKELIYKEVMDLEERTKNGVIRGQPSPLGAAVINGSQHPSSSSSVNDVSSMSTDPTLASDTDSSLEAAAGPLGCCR
Sequence of Insulin receptor-related protein (Homo sapiens) (P14616 27-742 limits assumed): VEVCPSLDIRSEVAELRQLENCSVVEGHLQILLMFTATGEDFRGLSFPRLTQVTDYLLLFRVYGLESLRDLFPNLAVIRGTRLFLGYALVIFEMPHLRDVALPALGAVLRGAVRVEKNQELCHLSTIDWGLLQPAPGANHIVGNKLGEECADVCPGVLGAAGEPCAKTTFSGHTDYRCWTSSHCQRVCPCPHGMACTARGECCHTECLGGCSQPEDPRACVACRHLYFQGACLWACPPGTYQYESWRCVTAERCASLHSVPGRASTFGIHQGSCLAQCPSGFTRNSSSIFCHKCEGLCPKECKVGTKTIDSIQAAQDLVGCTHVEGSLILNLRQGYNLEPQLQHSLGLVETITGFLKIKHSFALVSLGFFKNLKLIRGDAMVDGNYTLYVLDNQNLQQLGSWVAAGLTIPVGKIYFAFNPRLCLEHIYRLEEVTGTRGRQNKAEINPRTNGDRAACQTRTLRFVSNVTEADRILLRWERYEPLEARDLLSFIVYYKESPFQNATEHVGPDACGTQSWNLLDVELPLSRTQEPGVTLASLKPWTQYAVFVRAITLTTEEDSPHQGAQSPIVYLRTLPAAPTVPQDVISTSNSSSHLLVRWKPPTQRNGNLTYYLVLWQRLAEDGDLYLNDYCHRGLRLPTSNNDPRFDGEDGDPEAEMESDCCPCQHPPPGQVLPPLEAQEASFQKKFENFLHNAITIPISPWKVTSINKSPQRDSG
Sequence of Insulin receptor-related protein (Homo sapiens) (P14616 747-1297 limits assumed): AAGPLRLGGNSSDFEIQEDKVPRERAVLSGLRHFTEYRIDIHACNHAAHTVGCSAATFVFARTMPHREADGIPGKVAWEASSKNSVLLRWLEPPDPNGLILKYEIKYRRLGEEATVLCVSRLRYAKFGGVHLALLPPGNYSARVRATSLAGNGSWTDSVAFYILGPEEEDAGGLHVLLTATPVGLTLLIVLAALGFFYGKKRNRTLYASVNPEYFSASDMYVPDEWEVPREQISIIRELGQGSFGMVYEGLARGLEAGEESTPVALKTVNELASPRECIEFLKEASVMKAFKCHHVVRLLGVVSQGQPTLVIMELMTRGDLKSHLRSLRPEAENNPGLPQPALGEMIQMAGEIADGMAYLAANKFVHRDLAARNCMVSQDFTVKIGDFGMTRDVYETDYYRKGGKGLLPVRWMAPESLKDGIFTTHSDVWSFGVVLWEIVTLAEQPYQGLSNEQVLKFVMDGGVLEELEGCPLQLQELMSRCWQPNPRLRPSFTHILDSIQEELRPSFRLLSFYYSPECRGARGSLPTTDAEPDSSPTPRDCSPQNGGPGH

Structure (SMILES): Cc1ccc(-c2cc(C(=O)Nc3ccnc(Cl)c3)nn2-c2ccc3ccccc3n2)cc1
- Activity [1]: 115%
- Activity [2]: 100%
- Activity [3]: 104%
- Activity [4]: 106%
- Activity [5]: 100%
- Activity [6]: 128%
- Activity [7]: 108%
- Activity [8]: 113%
- Activity [9]: 106%
- Activity [10]: 103%
- Activity [11]: 104%
- Activity [12]: 114%
- Activity [13]: 120%
- Activity [14]: 103%
- Activity [15]: 111%
- Activity [16]: 90%
- Activity [17]: 112%
- Activity [18]: 89%
- Activity [19]: 10.3%
- Activity [20]: 101%
- Activity [21]: 96%
- Activity [22]: 108%
- Activity [23]: 85%
- Activity [24]: 127%
- Activity [25]: 116%
- Activity [26]: 109%
- Activity [27]: 88%
- Activity [28]: 99%
- Activity [29]: 109%
